The target in assay [1] is 5-hydroxytryptamine receptor 7 (Homo sapiens, UniProt P34969). As to the kind of experiment: Displacement of [3H]-5-CT from human 5-HT7 receptor expressed in HEK293 cells after 1 hr by liquid scintillation counting. The assay is classed as cell-based. An outline of the steps:
(§1)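 Competition binding with 7–9 compound concentrations, each run in triplicate. 5-HT1A, 5-HT2A and α1 sites were native. 5-HT6 used [3H]-LSD and 5-HT7 used [3H]-5-CT, both on cloned human receptors stably expressed in HEK293 cells. After incubation, samples were vacuum-filtered through GF/B filters and washed with ice-cold buffer. Bound radioactivity was counted by liquid scintillation.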
On the technique in general: Loss of bound radioactivity is the signal in a displacement assay; it reports binding, not function.

The target in assay [2] is T1, 5-hydroxytryptamine receptor 1A (Rattus norvegicus, UniProt P19327).
T1 sequence (P19327 whole entry): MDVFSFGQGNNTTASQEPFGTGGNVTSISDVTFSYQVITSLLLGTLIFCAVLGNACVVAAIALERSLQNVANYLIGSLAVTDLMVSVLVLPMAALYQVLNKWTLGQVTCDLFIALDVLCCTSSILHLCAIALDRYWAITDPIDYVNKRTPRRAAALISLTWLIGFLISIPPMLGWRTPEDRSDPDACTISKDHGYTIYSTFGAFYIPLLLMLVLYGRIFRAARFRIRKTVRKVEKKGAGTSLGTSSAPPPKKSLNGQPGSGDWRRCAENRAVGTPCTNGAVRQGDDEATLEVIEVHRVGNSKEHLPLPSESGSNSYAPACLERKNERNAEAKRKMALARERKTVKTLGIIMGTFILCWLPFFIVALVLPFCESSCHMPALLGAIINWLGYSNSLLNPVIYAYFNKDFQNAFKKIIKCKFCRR
The experiment in a line: Displacement of [3H]-8-OH-DPAT from 5-HT1A receptor in rat hippocampus by liquid scintillation counting. The assay is classed as tissue-based. An outline of the steps: as §1

The target of assay [3] is 5-hydroxytryptamine receptor 2A (Rattus norvegicus, UniProt P14842). The experiment in a line: Displacement of [3H]-ketanserin from 5-HT2A receptor in rat cortex by liquid scintillation counting. An outline of the steps: as §1
Assay [4] has as its target 5-hydroxytryptamine receptor 6 (Homo sapiens, UniProt P50406). The experiment in a line: Displacement of [3H]-LSD from human 5-HT6 receptor expressed in HEK293 cells after 1 hr by liquid scintillation counting. Type of assay: cell-based. An outline of the steps:
as §1

The test system of the next assay is HEK293. As to the kind of experiment: Selectivity ratio of Ki for 5-HT1A receptor in rat hippocampus to Ki for human 5-HT7 receptor expressed in HEK293 cells. The assay is classed as cell-based.

The structures appear in SMILES notation.

The Ki is a measure of affinity in units of concentration, obtained from inhibition or displacement. Read a high Ki as lower affinity.

Sequence of 5-hydroxytryptamine receptor 6 (P50406 whole entry): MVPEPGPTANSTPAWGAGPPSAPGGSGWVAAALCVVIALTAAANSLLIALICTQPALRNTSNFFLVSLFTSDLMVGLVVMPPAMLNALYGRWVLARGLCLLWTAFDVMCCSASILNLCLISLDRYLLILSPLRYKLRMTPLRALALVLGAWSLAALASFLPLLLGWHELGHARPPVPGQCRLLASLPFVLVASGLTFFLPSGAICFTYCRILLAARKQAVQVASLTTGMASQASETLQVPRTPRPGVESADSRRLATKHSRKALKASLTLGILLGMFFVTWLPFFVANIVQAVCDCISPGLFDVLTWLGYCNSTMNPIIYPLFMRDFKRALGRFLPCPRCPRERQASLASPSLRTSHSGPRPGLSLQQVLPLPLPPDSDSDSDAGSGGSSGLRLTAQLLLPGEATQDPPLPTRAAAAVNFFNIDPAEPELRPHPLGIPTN
Sequence of 5-hydroxytryptamine receptor 2A (P14842 whole entry): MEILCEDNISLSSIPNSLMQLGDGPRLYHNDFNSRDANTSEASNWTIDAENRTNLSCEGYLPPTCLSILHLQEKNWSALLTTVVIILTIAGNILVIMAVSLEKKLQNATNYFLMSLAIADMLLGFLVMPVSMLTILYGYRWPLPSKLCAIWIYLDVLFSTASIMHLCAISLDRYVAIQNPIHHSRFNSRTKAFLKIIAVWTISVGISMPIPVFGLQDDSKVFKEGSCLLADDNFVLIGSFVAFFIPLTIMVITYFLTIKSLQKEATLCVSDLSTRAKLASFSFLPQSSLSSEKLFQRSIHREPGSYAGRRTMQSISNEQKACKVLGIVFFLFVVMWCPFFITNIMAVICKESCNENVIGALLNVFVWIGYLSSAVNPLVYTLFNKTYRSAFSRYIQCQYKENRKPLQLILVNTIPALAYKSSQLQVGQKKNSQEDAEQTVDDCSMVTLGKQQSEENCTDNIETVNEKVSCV
Sequence of 5-hydroxytryptamine receptor 7 (P34969 whole entry): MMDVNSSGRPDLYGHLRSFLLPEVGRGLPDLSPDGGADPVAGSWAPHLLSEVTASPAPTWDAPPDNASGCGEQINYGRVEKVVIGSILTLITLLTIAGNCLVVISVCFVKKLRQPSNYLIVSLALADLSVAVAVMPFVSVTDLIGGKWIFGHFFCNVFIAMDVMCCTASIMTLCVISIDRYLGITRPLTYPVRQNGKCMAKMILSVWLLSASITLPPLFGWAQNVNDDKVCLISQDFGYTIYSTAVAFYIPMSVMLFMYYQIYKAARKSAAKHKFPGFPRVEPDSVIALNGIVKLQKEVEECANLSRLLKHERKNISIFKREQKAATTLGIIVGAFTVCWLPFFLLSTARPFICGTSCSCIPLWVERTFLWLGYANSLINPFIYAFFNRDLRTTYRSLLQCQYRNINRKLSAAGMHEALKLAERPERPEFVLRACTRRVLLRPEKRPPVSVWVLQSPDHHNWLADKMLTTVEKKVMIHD

In turn, `NCCN(CCCN1CCc2ccccc2C1)S(=O)(=O)c1ccccc1` registered a Ki in assay [1] of 267 nM.

In assay [1], `CCN(CCCN1CCN(c2ccccc2OC)CC1)S(=O)(=O)c1ccc(C)cc1` had a Ki of 19 nM.

As to `COc1ccccc1N1CCN(CCCNS(=O)(=O)c2cccc3cccnc23)CC1`, the Ki in assay [2] was found to be 37 nM; in assay [3], 2160 nM; in assay [1] it was 90 nM; in assay [4], 1640 nM. The Ratio Ki in the assay on HEK293 was found to be 0.4.

For the compound `COc1ccccc1N1CCN(CCCCNS(=O)(=O)c2cccc3cccnc23)CC1`, the results for the Ki in assay [2] and in assay [1] were 53 nM and 55 nM, respectively. Also, the Ratio Ki with HEK293 turned out to be 0.9.

On to `O=S(=O)(NCCCCN1CCC2CCCCC2C1)c1cnc2ccccc2c1` (stereo not given), for which the Ki is 1450 nM in assay [2] and 995 nM in assay [1]. The Ratio Ki in the assay on HEK293 stood at 1.5.

For the compound `COc1ccccc1N1CCN(CCCNS(=O)(=O)c2ccc3ncccc3c2)CC1`, the Ki in assay [2] came out at 18 nM; in assay [3], 825 nM; in assay [1], 156 nM; in assay [4], 2840 nM. Besides, the Ratio Ki in the assay on HEK293 is 0.1.

As for `O=S(=O)(NCCCCN1CCc2sccc2C1)c1cnc2ccccc2c1`, the Ki in assay [2] worked out at 986 nM; in assay [3], 1080 nM; in assay [1], 506 nM; in assay [4], 17400 nM. Moreover, the Ratio Ki in the assay on HEK293 was found to be 1.9.

On to `CCN(CCCCN1CCC2CCCCC2C1)S(=O)(=O)c1cnc2ccccc2c1` (stereo not given), for which the Ki in assay [2] is 325 nM; in assay [3], 5090 nM; in assay [1], 187 nM; in assay [4] it was 14500 nM. Besides, the Ratio Ki with HEK293 came out at 1.7.

With `COc1cccc2c1CCN(CCCNS(=O)(=O)c1cccc3ccccc13)C2`, the Ki in assay [1] was found to be 360 nM.

In assay [1], `O=S(=O)(NCCN1CCc2ccccc2C1)c1ccccc1` had a Ki of 773 nM.

In the case of `O=S(=O)(NCCCN1CCc2ccccc2C1)c1ccc2ccccc2c1`, the Ki in assay [1] was 80 nM.

With `COc1ccccc1N1CCN(CCCCNS(=O)(=O)c2cnc3ccccc3c2)CC1`, the Ki was determined as 3.7 nM in assay [2] and 79 nM in assay [1]. Also, the Ratio Ki in the assay on HEK293 was 0.05.

On to `CCN(CCCCN1CCN(c2ccccc2OC)CC1)S(=O)(=O)c1cccc2cccnc12`, for which the results for the Ki in assay [2] and in assay [1] were 30 nM and 37 nM, respectively. Further, the Ratio Ki in the assay on HEK293 amounted to 0.8.

Compound `O=S(=O)(NCCCN1CCc2ccccc2C1)c1ccccc1` yielded an inhibitory constant (Ki) in assay [1] of 270 nM.

For the compound `COc1ccccc1N1CCN(CCCCNS(=O)(=O)c2ccc3ncccc3c2)CC1`, the figures for the Ki in assay [2] and in assay [1] were 40 nM and 132 nM, respectively. In addition, in the assay on HEK293, the Ratio Ki worked out at 0.3.

Turning to `O=S(=O)(NCCCCN1CCc2ccccc2C1)c1cccc2cccnc12`, the inhibitory constant (Ki) worked out at 271 nM in assay [2], 4180 nM in assay [3], 88 nM in assay [1] and 1460 nM in assay [4]. Further, the Ratio Ki in the assay on HEK293 was found to be 3.

For `O=S(=O)(NCCN1CCc2ccccc2C1)c1ccc2ccccc2c1`, in assay [1], the inhibitory constant (Ki) came out at 78 nM. This counts as double-digit nanomolar.

In assay [1], `NCCCN(CCCCN1CCc2ccccc2C1)S(=O)(=O)c1ccccc1` showed a Ki of 235 nM.

For the compound `O=S(=O)(NCCCCN1CCc2ccccc2C1)c1ccc2ccccc2c1`, affinity in assay [1] was put at a Ki of 64 nM.

For the compound `CCN(CCCCN1CCN(c2ccccc2OC)CC1)S(=O)(=O)c1cnc2ccccc2c1`, the Ki in assay [2] was 9.3 nM; in assay [1] it was 38 nM. Moreover, the Ratio Ki with HEK293 is 0.2.

As for `CCN(CCCN1CCN(c2ccccc2OC)CC1)S(=O)(=O)c1ccc2ncccc2c1`, the Ki came to 25 nM in assay [2], 1320 nM in assay [3], 29 nM in assay [1] and 1920 nM in assay [4]. Besides, in the assay on HEK293, the Ratio Ki came out at 0.9.

Take `O=S(=O)(NCCCCN1CCC2CCCCC2C1)c1cccc2cccnc12` (stereo not given): the Ki in assay [2] was found to be 3570 nM; in assay [1], 1260 nM. Further, the Ratio Ki in the assay with HEK293 was 2.8.

Compound `O=S(=O)(NCCCCN1CCc2ccccc2C1)c1ccccc1` had a Ki in assay [1] of 94 nM.

In turn, `NCCCN(CCN1CCc2ccccc2C1)S(=O)(=O)c1ccccc1` gave a Ki in assay [1] of 3010 nM.

On to `O=S(=O)(NCCCCN1CCc2sccc2C1)c1ccc2cccnc2c1`, for which the Ki turned out to be 483 nM in assay [2], 2650 nM in assay [3], 334 nM in assay [1] and 17500 nM in assay [4]. In addition, the Ratio Ki with HEK293 is 1.4.

On to `O=S(=O)(NCCCCN1CCc2ccccc2C1)c1ccc2ncccc2c1`, for which the inhibition constant (Ki) in assay [2] is 233 nM; in assay [3], 1520 nM; in assay [1], 224 nM; in assay [4], 8250 nM. Besides, in the assay with HEK293, the Ratio Ki was 1.

In the case of `CCN(CCCCN1CCN(c2ccccc2OC)CC1)S(=O)(=O)c1ccc2ncccc2c1`, the Ki in assay [2] amounted to 21 nM; in assay [1] it was 41 nM. In the assay with HEK293, the Ratio Ki was 0.5.

As to `O=S(=O)(NCCCN1CCC2CCCCC2C1)c1ccc2ncccc2c1` (stereo not given), the Ki in assay [2] was found to be 4310 nM; in assay [1] it was 1420 nM. Moreover, the Ratio Ki in the assay on HEK293 was 3.

On to `O=S(=O)(NCCCCN1CCc2ccccc2C1)c1cnc2ccccc2c1`, for which the Ki was determined as 305 nM in assay [2], 590 nM in assay [3], 228 nM in assay [1] and 8640 nM in assay [4]. Moreover, in the assay on HEK293, the Ratio Ki turned out to be 1.3.

`NCCCN(CCCN1CCc2ccccc2C1)S(=O)(=O)c1ccccc1` had a Ki in assay [1] of 335 nM.

Compound `O=S(=O)(NCCCCN1CCc2ccccc2C1)c1cccc2ccccc12` had a Ki in assay [1] of 296 nM.

(Values after ChEMBL document CHEMBL1914452, “Arene- and quinoline-sulfonamides as novel 5-HT7 receptor ligands” (Bioorg Med Chem, 2011).)
